How the values were obtained:
K562 = test: Antiproliferative activity against human K562 cells after 48 hrs by MTT assay; type: functional, cell-based; conditions: K562, 48 h
How it was run: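 MTT assay on K562 cells (RPMI-1640, 10% FBS) plated at 5 × 10^4 cells/ml for 2 h, then exposed to 10–100,000 nM compound for 48 h. MTT (5 mg/mL stock) added for 4 h before absorbance read. Viability normalized to DMSO controls (100%); IC50 from nonlinear regression, three independent assays.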

HepG2 = test: Antiproliferative activity against human HepG2 cells after 48 hrs by MTT assay; type: functional, cell-based; conditions: HepG2, 48 h

Row | IC50 (K562) | IC50 (HepG2) | Compound
1 | 60 nM | 410 nM | COc1ccc(CN2C(=O)C(=O)c3cc(-c4ccc(OC(F)(F)F)cc4)ccc32)cc1
2 | 140 nM | 410 nM | COc1ccc(-c2ccc3c(c2)C(=O)C(=O)N3Cc2cc(C)cc(C)c2)cc1
3 | > 10000 nM | > 10000 nM | O=C1Nc2ccc(Br)cc2C1=O
4 | 150 nM | 1080 nM | COc1ccc(CN2C(=O)C(=O)c3cc(-c4ccccc4)ccc32)cc1
5 | 560 nM | 1120 nM | COc1ccc(-c2ccc3c(c2)C(=O)C(=O)N3Cc2ccc(F)cc2)cc1
6 | 2200 nM | 4470 nM | CCN1C(=O)C(=O)c2cc(-c3ccc(OC)cc3)ccc21
7 | > 10000 nM | > 10000 nM | COc1ccc2c(c1)C(=O)C(=O)N2 [5-METHOXYISATIN]
8 | 200 nM | 320 nM | COc1ccc(-c2ccc3c(c2)C(=O)C(=O)N3Cc2cccc(Cl)c2)cc1
9 | > 10000 nM | > 10000 nM | COc1ccc(-c2ccc3c(c2)C(=O)C(=O)N3c2ccc(OC)cc2)cc1
10 | 380 nM | > 10000 nM | COc1ccc(CN2C(=O)C(=O)c3cc(-c4ccc(F)c(Cl)c4)ccc32)cc1
11 | 260 nM | > 10000 nM | COc1ccc(CN2C(=O)C(=O)c3cc(-c4ccc(OC)c(OC)c4)ccc32)cc1
12 | 100 nM | 700 nM | COc1ccc(-c2ccc3c(c2)C(=O)C(=O)N3Cc2ccc(Br)cc2)cc1
13 | 270 nM | 330 nM | COc1ccc(-c2ccc3c(c2)C(=O)C(=O)N3Cc2ccc(C)cc2)cc1
14 | > 10000 nM | 5430 nM | O=C1Nc2ccc(-c3ccc(C(F)(F)F)cc3)cc2C1=O
15 | 350 nM | 820 nM | COc1ccc(CN2C(=O)C(=O)c3cc(-c4ccc(C(F)(F)F)cc4)ccc32)cc1
16 | 370 nM | > 10000 nM | COc1ccc(CN2C(=O)C(=O)c3cc(-c4ccccc4OC)ccc32)cc1
17 | 80 nM | 3670 nM | COc1ccc(CN2C(=O)C(=O)c3cc(-c4ccsc4)ccc32)cc1
18 | 380 nM | 600 nM | COc1ccc(-c2ccc3c(c2)C(=O)C(=O)N3Cc2ccccc2Cl)cc1
19 | > 10000 nM | > 10000 nM | COc1ccc(CN2C(=O)C(=O)c3c(-c4ccc(OC)cc4)cccc32)cc1
20 | 4430 nM | 8560 nM | COc1ccc(CN2C(=O)C(=O)c3cccc(-c4ccc(OC)cc4)c32)cc1
21 | 230 nM | 380 nM | COc1ccc(CN2C(=O)C(=O)c3cc(-c4ccc(Cl)cc4)ccc32)cc1
22 | > 10000 nM | > 10000 nM | COc1ccc(CN2C(=O)C(C)(O)c3cc(-c4ccc(OC)cc4)ccc32)cc1 (stereo not drawn)

Row | IC50 (K562) | IC50 (HepG2) | Compound
23 | > 10000 nM | > 10000 nM | COc1ccc(CN2C(=O)Cc3cc(-c4ccc(OC)cc4)ccc32)cc1
24 | > 10000 nM | 6000 nM | Cc1ccc(-c2ccc3c(c2)C(=O)C(=O)N3)cc1
25 | 30 nM | 440 nM | COc1ccc(-c2ccc3c(c2)C(=O)C(=O)N3Cc2ccc3c(c2)OCO3)cc1
26 | > 10000 nM | 5330 nM | O=C1Nc2ccc(-c3ccccc3)cc2C1=O
27 | > 10000 nM | > 10000 nM | Cc1ccc2c(c1)C(=O)C(=O)N2
28 | 350 nM | 250 nM | COc1ccc(-c2ccc3c(c2)C(=O)C(=O)N3Cc2ccc(Cl)cc2)cc1
29 | 2250 nM | 4580 nM | COc1ccc(CN2C(=O)C(=O)c3cc(-c4ccc(C(C)(C)C)cc4)ccc32)cc1
30 | 260 nM | 890 nM | COc1ccc(CN2C(=O)C(=O)c3cc(-c4ccc(C#N)cc4)ccc32)cc1
31 | 40 nM | 130 nM | COc1ccc(-c2ccc3c(c2)C(=O)C(=O)N3Cc2ccccc2OC)cc1
32 | 390 nM | 7090 nM | C=CCN1C(=O)C(=O)c2cc(-c3ccc(OC)cc3)ccc21
33 | 400 nM | > 10000 nM | COc1ccc(CN2C(=O)C(=O)c3cc(-c4ccc(C)cc4)ccc32)cc1
34 | 310 nM | > 10000 nM | COc1ccc(CN2C(=O)C(=O)c3cc(-c4ccc(OC(C)C)cc4)ccc32)cc1
35 | 430 nM | 990 nM | COc1ccc(-c2ccc3c(c2)C(=O)C(=O)N3Cc2ccc(Cl)c(Cl)c2)cc1
36 | > 10000 nM | > 10000 nM | COc1ccc(CN2C(=O)C(F)(F)c3cc(-c4ccc(OC)cc4)ccc32)cc1
37 | > 10000 nM | > 10000 nM | COc1ccc(CN2C(=O)/C(=C\c3ccccc3)c3cc(-c4ccc(OC)cc4)ccc32)cc1
38 | 340 nM | > 10000 nM | COc1ccc(CN2C(=O)C(=O)c3cc(-c4ccc5ccccc5c4)ccc32)cc1
39 | – | 380 nM | COc1ccc(-c2ccc3c(c2)C(=O)C(=O)N3Cc2ccc3ccccc3c2)cc1
40 | 100 nM | 1890 nM | COc1ccc(CN2C(=O)C(=O)c3cc(-c4cccc(OC)c4)ccc32)cc1
41 | 1900 nM | 4730 nM | COC(=O)/C=C1\C(=O)N(Cc2ccc(OC)cc2)c2ccc(-c3ccc(OC)cc3)cc21
42 | > 10000 nM | > 10000 nM | COc1ccc(CN2C(=O)C3(OCCO3)c3cc(-c4ccc(OC)cc4)ccc32)cc1
43 | 240 nM | 3150 nM | COc1ccc(CN2C(=O)C(=O)c3cc(-c4ccc(F)cc4)ccc32)cc1
44 | 1240 nM | 3390 nM | CCOC(=O)/C=C1\C(=O)N(Cc2ccc(OC)cc2)c2ccc(-c3ccc(OC)cc3)cc21

Row | IC50 (K562) | IC50 (HepG2) | Compound
45 | 570 nM | 1360 nM | COc1ccc(-c2ccc3c(c2)C(=O)C(=O)N3Cc2ccccc2)cc1
46 | > 10000 nM | > 10000 nM | COc1ccc(CN2C(=O)/C(=N\O)c3cc(-c4ccc(OC)cc4)ccc32)cc1
47 | 4980 nM | 6670 nM | COc1ccc(-c2ccc3c(c2)C(=O)C(=O)N3C)cc1
48 | > 10000 nM | > 10000 nM | COc1ccc(CN2C(=O)/C(=C\c3ccc(C(C)C)cc3)c3cc(-c4ccc(OC)cc4)ccc32)cc1
49 | > 10000 nM | > 10000 nM | O=C1Nc2ccccc2C1=O [ISATIN]
50 | 380 nM | 1000 nM | COc1ccc(-c2ccc3c(c2)C(=O)C(=O)N3Cc2ccc(C#N)cc2)cc1
51 | 400 nM | 700 nM | COc1ccc(-c2ccc3c(c2)C(=O)C(=O)N3CCOc2ccccc2)cc1
52 | > 10000 nM | > 10000 nM | CCCCc1ccc2c(c1)C(=O)C(=O)N2
53 | 1900 nM | > 10000 nM | COc1ccc(CN2C(=O)/C(=C\c3ccc(C(F)(F)F)cc3)c3cc(-c4ccc(OC)cc4)ccc32)cc1
54 | 60 nM | 1350 nM | COc1ccc(-c2ccc3c(c2)C(=O)C(=O)N3Cc2ccc(OC)c(OC)c2)cc1
55 | > 10000 nM | > 10000 nM | O=C1Nc2ccc(F)cc2C1=O [5-FLUOROISATIN]
56 | 140 nM | 700 nM | COc1ccc(CN2C(=O)C(O)c3cc(-c4ccc(OC)cc4)ccc32)cc1 (stereo not drawn)
57 | 6920 nM | 960 nM | COc1ccc(-c2ccc3c(c2)C(=O)C(=O)N3)cc1
58 | 7460 nM | > 10000 nM | COc1ccc(CN2C(=O)C(=O)c3ccc(-c4ccc(OC)cc4)cc32)cc1
59 | 40 nM | > 10000 nM | COc1ccc(CN2C(=O)C(=O)c3cc(-c4ccncc4)ccc32)cc1
60 | > 10000 nM | > 10000 nM | O=C1Nc2ccc(Cl)cc2C1=O
61 | 510 nM | 1200 nM | COc1ccc(CN2C(=O)C(=O)c3cc(-c4cc(OC)cc(OC)c4)ccc32)cc1
62 | 60 nM | > 10000 nM | COc1ccc(CN2C(=O)C(=O)c3cc(-c4ccc(O)cc4)ccc32)cc1
63 | – | 700 nM | COc1ccc(-c2ccc3c(c2)C(=O)C(=O)N3Cc2cccc(OC)c2)cc1
64 | 270 nM | 380 nM | COc1ccc(-c2ccc3c(c2)C(=O)C(=O)N3Cc2ccc(C(F)(F)F)cc2)cc1

Row | Compound | IC50 (K562) | IC50 (HepG2)
65 | CC[C@@]1(O)C(=O)OCc2c1cc1n(c2=O)Cc2cc3ccccc3nc2-1 [CAMPTOTHECIN] | 70 nM | 370 nM

— ChEMBL document CHEMBL4270578, “Synthesis and cytotoxic studies of novel 5-phenylisatin derivatives and their anti-migration and anti-angiogenic evaluation” (Eur J Med Chem, 2018)
